From PMC12394810 (RSC Advances, 2025)
“Also recorded” adds a separate entry of the source.

What was measured:
[1] = tested on: SKBR-3 (human breast cancer cell line); assay: MTT cytotoxicity assay, SKBR-3; assay type: cell-based; details: SK-BR-3, 48 h, read-out: IC50 SKBR-3
Outline: (§1)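 ATCC cells grown in DMEM with 10% FBS, 2 mM L-glutamine and 100 μg/mL penicillin–streptomycin at 37 °C, 5% CO2. Medium refreshed, 10 μL of 12 mM MTT stock added, then 4 h in the dark at 37 °C. Formazan dissolved in DMSO and read at 570 nm against media-only blanks. Three independent experiments; IC50 by linear regression.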

[2] = tested on: HEK-293 (human embryonic kidney cell line); assay: MTT cytotoxicity assay, HEK-293; assay type: cell-based; details: HEK293, 48 h, read-out: IC50 HEK-293
[3] = tested on: HepG2 (Human hematoma cell line); assay: MTT cytotoxicity assay, HEPG2; assay type: cell-based; details: HepG2, 48 h, read-out: IC50 HEPG2
Outline: as §1

[4] = tested on: DU145 (human prostate cell line); assay: MTT cytotoxicity assay, DU145; assay type: cell-based; details: DU-145, 48 h, read-out: IC50 DU145
Outline: as §1

[5] = tested on: erythrocytes (heparinized human blood); assay: Erythrocyte osmotic fragility; assay type: cell-based; details: 1 μL of 10 mg mL^−1 stock, 37 °C, 30 min
Swiss albino mice = assay: In vivo acute oral toxicity of compound 5n; details: for ALKP / Albumin / Bilirubin / Body weight / Cholesterol / Creatinine / Haemoglobin / RBC / SGOT / SGPT / Serum protein / Triglycerides / WBC: n = 6
Outline: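 30 Swiss albino mice (15 male, 15 female; 22–25 g), 7-day acclimatization, 22 ± 5 °C, 12 h light/dark, standard feed and water ad libitum. Five groups of 3 male + 3 female. Single oral dose of test compound at 5, 50, 300 or 1000 mg kg−1, suspended in gum acacia and 0.7% CMC; controls received vehicle. Clinical observation, body weight, haematology, serum biochemistry, organ weights; mean ± SE, n = 6, compared with control.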

[6] = tested on: Staphylococcus aureus MTCC 96; assay: Agar well diffusion, antibacterial; assay type: cell-based; details: 1 mg/mL, 18 hrs
Outline: (§2)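 Agar well diffusion per CLSI (2012). Bacteria grown on Mueller–Hinton agar and kept in Mueller–Hinton broth at 37 °C for 24 h. Inoculum spread evenly over the agar, 6–8 mm wells punched, and each well loaded with 20–100 μL test compound. Plates incubated at 37 °C and zones of inhibition measured in mm.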

[7] = tested on: Klebsiella pneumoniae MTCC 109; assay: Agar well diffusion, antibacterial; assay type: cell-based; details: 1 mg/mL, 18 hrs
Outline: as §2

[8] = tested on: Escherichia coli MTCC 730; assay: Agar well diffusion, antibacterial; assay type: cell-based; details: 1 mg/mL, 18 hrs
Outline: as §2

[9] = tested on: Candida albicans MTCC 227; assay: Agar well diffusion, antifungal; assay type: cell-based; details: Candida albicans, MTCC227, 18 h, read-out: Zone of inhibition Candida albicans
Outline: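 Fungal strains kept like the bacteria (Mueller–Hinton media) but at 30 °C. Agar well diffusion per CLSI (2012): inoculum spread over the agar, 6–8 mm wells punched, and 20–100 μL test compound added per well. Plates incubated at 30 °C and zone of inhibition diameter read in mm.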

[10] = tested on: Bacillus subtilis MTCC 121; assay: Agar well diffusion, antibacterial; assay type: cell-based; details: 1 mg/mL, 18 hrs
Outline: as §2

[11] = single acute oral dose 5, 50, 300, 1000 mg kg^−1
[12] = single oral dose 5 mg kg^−1, mean ± SE
[13] = single oral dose 50 mg kg^−1, mean ± SE
[14] = single oral dose 300 mg kg^−1, mean ± SE
[15] = single oral dose 1000 mg kg^−1, mean ± SE

Question: How did the IC50 [1] turn out when `O=C(/C=C/C=C/c1ccccc1)c1ccccc1OCc1ccc(F)cc1` [Compound 5e, (2E,4E)-1-(2-((4-Fluorobenzyl)oxy)phenyl)-5-phenylpenta-2,4-dien-1-one] was run?
Answer: 56.1 ± 1.8 µM

Question: What about the IC50 [2] of the same compound?
Answer: 49.8 ± 2.8 µM

Question: And the IC50 [3]?
Answer: 282 ± 5.7 µM

Question: And the IC50 [4]?
Answer: 278.6 ± 1.7 µM

Question: With `O=c1c(O)c(-c2ccc(O)c(O)c2)oc2cc(O)cc(O)c12` [Quercetin, reference compound] as the compound, how does the “MEF50 (Mean Erythrocyte Fragility; concentration of PBS at which 50% of erythrocytes undergo hemolysis)” value [5] read?
Answer: 0.431

Question: `O=C(/C=C/C=C/c1ccccc1)c1ccccc1OCc1ccccc1Br` [Compound 5h, (2E,4E)-1-(2-((2-Bromobenzyl)oxy)phenyl)-5-phenylpenta-2,4-dien-1-one] was tested. Which IC50 [1] did it give?
Answer: 244 ± 4.7 µM

Question: What about the IC50 [2] of the same compound?
Answer: 23.4 ± 4.7 µM

Question: And the IC50 [3]?
Answer: 45 ± 3.3 µM

Question: And the IC50 [4]?
Answer: 28.6 ± 2.2 µM

Question: With `O=C(/C=C/C=C/c1ccccc1)c1ccccc1OCc1ccc(Cl)cc1` [Compound 5c, (2E,4E)-1-(2-((4-Chlorobenzyl)oxy)phenyl)-5-phenylpenta-2,4-dien-1-one] as the compound, how does the IC50 [1] read?
Answer: 30.7 ± 2 µM

Question: What about the IC50 [2] of the same compound?
Answer: 22.3 ± 1.2 µM

Question: What about the IC50 [3] of the same compound?
Answer: 40.17 ± 0.2 µM

Question: And the IC50 [4]?
Answer: 47.1 ± 4.5 µM

Question: Which results are given for `O=C(/C=C/C=C/c1ccccc1)c1ccccc1OCc1cccc(Cl)c1` [Compound 5a, (2E,4E)-1-(2-((3-Chlorobenzyl)oxy)phenyl)-5-phenylpenta-2,4-dien-1-one]?
Answer: IC50 [1]: 20.8 ± 1.7 µM; IC50 [2]: 30.1 ± 8.3 µM; IC50 [3]: 40.3 ± 2.9 µM; IC50 [4]: 45.2 ± 2.1 µM

Question: With `COc1cccc2c1C(=O)c1c(O)c3c(c(O)c1C2=O)C[C@@](O)(C(=O)CO)C[C@@H]3O[C@H]1C[C@H](N)[C@H](O)[C@H](C)O1` [Doxorubicin, reference compound] as the compound, how does the IC50 [1] read?
Answer: 0.7 ± 0.56 µM

Question: And the IC50 [3]?
Answer: 2.5 ± 1.42 µM

Question: And the IC50 [4]?
Answer: 0.45 ± 0.52 µM

Question: Which results are given for `O=C(/C=C/C=C/c1ccccc1)c1ccccc1OCCBr` [Compound 5n, (2E,4E)-1-(2-(2-Bromoethoxy)phenyl)-5-phenylpenta-2,4-dien-1-one]?
Answer: Dose well tolerated / safe as a single acute oral dose (Swiss albino mice; oral): up to 1000 mg kg^−1; Gross pathology, absolute and relative organ weights (Swiss albino mice; [11]): no significant abnormalities in absolute or relative organ weights; Morbidity, mortality, abnormal clinical signs (Swiss albino mice; [11]): no morbidity, mortality, or abnormal clinical signs; also recorded: no morbidity, mortality; ALKP (Swiss albino mice; [12]): 170.67 ± 13.43 U L^−1; Albumin (Swiss albino mice; [12]): 2.55 ± 0.19 g/dL; Bilirubin (Swiss albino mice; [12]): 0.50 ± 0.00 mg/dL; Body weight (Swiss albino mice; [12]): 31.33 ± 1.54 g; Cholesterol (Swiss albino mice; [12]): 113.94 ± 4.49 mg/dL; Creatinine (Swiss albino mice; [12]): 0.92 ± 0.08 mg/dL; Haemoglobin (Swiss albino mice; [12]): 12.74 ± 0.51 g/dL; RBC (Swiss albino mice; [12]): 8.20 ± 0.60 million per mm^3; SGOT (Swiss albino mice; [12]): 20.84 ± 0.88 U L^−1; SGPT (Swiss albino mice; [12]): 16.76 ± 0.67 U L^−1; Serum protein (Swiss albino mice; [12]): 5.85 ± 0.13 mg/mL; Triglycerides (Swiss albino mice; [12]): 111.43 ± 4.39 mg/dL; WBC (Swiss albino mice; [12]): 9.48 ± 0.68 1000*/mm^3; ALKP (Swiss albino mice; [13]): 164.25 ± 13.54 U L^−1; Albumin (Swiss albino mice; [13]): 2.58 ± 0.07 g/dL; Bilirubin (Swiss albino mice; [13]): 0.51 ± 0.00 mg/dL; Body weight (Swiss albino mice; [13]): 28.33 ± 0.72 g; Cholesterol (Swiss albino mice; [13]): 110.16 ± 3.57 mg/dL; Creatinine (Swiss albino mice; [13]): 0.86 ± 0.06 mg/dL; Haemoglobin (Swiss albino mice; [13]): 12.68 ± 0.67 g/dL; RBC (Swiss albino mice; [13]): 7.77 ± 0.66 million per mm^3; SGOT (Swiss albino mice; [13]): 20.60 ± 1.71 U L^−1; SGPT (Swiss albino mice; [13]): 18.63 ± 0.59 U L^−1; Serum protein (Swiss albino mice; [13]): 5.76 ± 0.16 mg/mL; Triglycerides (Swiss albino mice; [13]): 111.02 ± 5.61 mg/dL; WBC (Swiss albino mice; [13]): 9.54 ± 0.79 1000*/mm^3; ALKP (Swiss albino mice; [14]): 173.23 ± 14.47 U L^−1; Albumin (Swiss albino mice; [14]): 2.55 ± 0.19 g/dL; Bilirubin (Swiss albino mice; [14]): 0.49 ± 0.02 mg/dL; Body weight (Swiss albino mice; [14]): 31.82 ± 0.96 g; Cholesterol (Swiss albino mice; [14]): 111.51 ± 3.48 mg/dL; Creatinine (Swiss albino mice; [14]): 0.90 ± 0.13 mg/dL; Haemoglobin (Swiss albino mice; [14]): 12.68 ± 0.71 g/dL; RBC (Swiss albino mice; [14]): 7.34 ± 0.38 million per mm^3; SGOT (Swiss albino mice; [14]): 19.39 ± 1.51 U L^−1; SGPT (Swiss albino mice; [14]): 18.03 ± 0.64 U L^−1; Serum protein (Swiss albino mice; [14]): 5.86 ± 0.18 mg/mL; Triglycerides (Swiss albino mice; [14]): 110.41 ± 3.90 mg/dL; WBC (Swiss albino mice; [14]): 10.13 ± 0.50 1000*/mm^3; ALKP (Swiss albino mice; [15]): 170.75 ± 6.26 U L^−1; Albumin (Swiss albino mice; [15]): 2.70 ± 0.09 g/dL; Bilirubin (Swiss albino mice; [15]): 0.47 ± 0.04 mg/dL; Body weight (Swiss albino mice; [15]): 27.92 ± 1.30 g; Cholesterol (Swiss albino mice; [15]): 107.82 ± 3.48 mg/dL; Creatinine (Swiss albino mice; [15]): 0.97 ± 0.09 mg/dL; Haemoglobin (Swiss albino mice; [15]): 12.42 ± 0.55 g/dL; RBC (Swiss albino mice; [15]): 7.54 ± 0.62 million per mm^3; SGOT (Swiss albino mice; [15]): 19.73 ± 1.43 U L^−1; SGPT (Swiss albino mice; [15]): 17.55 ± 1.23 U L^−1; Serum protein (Swiss albino mice; [15]): 5.93 ± 0.13 mg/mL; Triglycerides (Swiss albino mice; [15]): 108.74 ± 2.77 mg/dL; IC50 [1]: 7.69 ± 2.8 µM; MEF50 (Mean Erythrocyte Fragility; concentration of PBS at which 50% of erythrocytes undergo hemolysis) [5]: 0.457; IC50 [2]: 18.5 ± 1.1 µM; IC50 [3]: 9.38 ± 1.6 µM; IC50 [4]: 8.72 ± 1.8 µM

Question: With `O=C/C=C/c1ccccc1` [Compound 1, (E)-3-phenylprop-2-enal, reference compound] as the compound, how does the “Zone of inhibition Staphylococcus aureus” value [6] read?
Answer: 7–8 mm

Question: What about the “Zone of inhibition Klebsiella pneumoniae” value [7] of the same compound?
Answer: 7–8 mm

Question: What about the IC50 [1] of the same compound?
Answer: 13.9 ± 1.6 µM

Question: What about the IC50 [2] of the same compound?
Answer: 20.6 ± 1 µM

Question: And the “Zone of inhibition Escherichia coli” value [8]?
Answer: 7–8 mm

Question: What about the IC50 [3] of the same compound?
Answer: 21.8 ± 1 µM

Question: What about the IC50 [4] of the same compound?
Answer: 22.4 ± 1.6 µM

Question: And the zone of inhibition at 1000 µg/mL [9]?
Answer: 11 mm

Question: And the “Zone of inhibition Bacillus subtilis” value [10]?
Answer: 7–8 mm
